Laboratory results as given in ChEMBL document CHEMBL1127739, “Newly discovered stereochemical requirements in the side-chain conformation of delta opioid agonists for recognizing opioid delta receptors” (J Med Chem, 1994).

How the values were obtained:
Mu-type opioid receptor = Mu-type opioid receptor (Cavia porcellus, UniProt P97266); assay: Effective concentration was measured towards mu opioid receptor using guinea pig ileum (GPI, mu) bioassay in vitro; format: tissue-based
How it was run: (§1)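 Electrically stimulated MVD (male ICR mice, 25–30 g) and GPI longitudinal muscle-myenteric plexus (male Hartley guinea pigs, 150–400 g) in 37 °C oxygenated Krebs, magnesium-free for MVD. Tension 1 g (MVD 0.5 g); stimulation 0.1 Hz, 0.4-ms pulses (MVD 2.0 ms), supramaximal voltage.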

[1] = Selectivity is the ratio between IC50 values of [3H]CTOP and [3H][p-Cl-phe4]-DPDPE
How it was run: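 Brain membranes were homogenised in 50 mM Tris-HCl pH 7.4, pelleted at 48000g, and preincubated at 25 °C for 30 min to strip endogenous peptides. Buffer contained BSA, bestatin, bacitracin, captopril and toluenesulfonyl fluoride. δ radioligand was [3H][D-Pen2,p-Cl-Phe4,D-Pen5]enkephalin 0.75 nM; μ was [3H]CTOP 0.5 nM. Ten concentrations over 800-fold, in duplicate. Nonspecific binding used 10 μM naltrexone. Incubated 25 °C for 3 h, then filtered and counted.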

[2] = biological target: Delta-type opioid receptor (Mus musculus, UniProt P32300); assay: Effective concentration was measured towards delta opioid receptor using mouse vas deferens(MVD, delta) bioassay in vitro; how it was run: as §1
[3] = biological target: Opioid receptors; mu & delta (Homo sapiens) (UniProt P41143+P35372); assay: Selectivity is the ratio between EC50 values GPI(mu) and MVD(delta); format: protein assay
How it was run: as §1, with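 “voltage. Agonist applied 3 min; percent inhibition of contraction height.” for “voltage.”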

Mu-type opioid receptor, sequence (P97266 whole entry): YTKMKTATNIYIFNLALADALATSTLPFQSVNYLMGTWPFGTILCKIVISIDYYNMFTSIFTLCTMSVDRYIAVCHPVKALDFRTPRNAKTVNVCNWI
Delta-type opioid receptor, sequence (P32300 whole entry): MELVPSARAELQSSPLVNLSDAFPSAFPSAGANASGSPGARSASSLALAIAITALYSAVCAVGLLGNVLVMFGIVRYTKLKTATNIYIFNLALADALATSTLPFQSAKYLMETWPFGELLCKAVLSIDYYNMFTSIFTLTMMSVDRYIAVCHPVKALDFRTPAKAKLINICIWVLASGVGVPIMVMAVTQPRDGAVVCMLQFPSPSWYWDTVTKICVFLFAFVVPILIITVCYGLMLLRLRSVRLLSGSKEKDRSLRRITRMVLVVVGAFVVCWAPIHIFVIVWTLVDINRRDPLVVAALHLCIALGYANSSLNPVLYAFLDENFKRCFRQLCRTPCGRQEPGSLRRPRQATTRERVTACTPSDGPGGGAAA
Opioid receptors; mu & delta (Homo sapiens), sequence (P35372 whole entry, looked up): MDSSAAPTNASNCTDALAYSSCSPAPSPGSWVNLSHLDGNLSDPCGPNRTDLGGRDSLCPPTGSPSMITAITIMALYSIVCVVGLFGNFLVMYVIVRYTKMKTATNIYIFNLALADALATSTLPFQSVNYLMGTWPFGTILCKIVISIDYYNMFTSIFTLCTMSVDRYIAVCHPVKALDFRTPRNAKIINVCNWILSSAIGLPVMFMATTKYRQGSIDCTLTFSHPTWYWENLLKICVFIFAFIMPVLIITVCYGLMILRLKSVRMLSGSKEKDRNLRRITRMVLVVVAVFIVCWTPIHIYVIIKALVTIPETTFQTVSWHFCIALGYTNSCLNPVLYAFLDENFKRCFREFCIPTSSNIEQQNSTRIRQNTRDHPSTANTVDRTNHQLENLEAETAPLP
Opioid receptors; mu & delta (Homo sapiens), sequence (P41143 whole entry, looked up): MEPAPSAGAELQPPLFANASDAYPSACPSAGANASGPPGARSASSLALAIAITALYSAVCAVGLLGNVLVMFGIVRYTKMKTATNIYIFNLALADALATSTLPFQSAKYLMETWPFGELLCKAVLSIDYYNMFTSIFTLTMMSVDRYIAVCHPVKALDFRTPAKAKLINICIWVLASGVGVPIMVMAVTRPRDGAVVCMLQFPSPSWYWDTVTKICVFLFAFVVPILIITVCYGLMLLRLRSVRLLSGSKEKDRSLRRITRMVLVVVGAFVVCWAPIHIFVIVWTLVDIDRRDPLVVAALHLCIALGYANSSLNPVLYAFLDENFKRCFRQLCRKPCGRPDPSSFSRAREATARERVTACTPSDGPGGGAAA

Row | SMILES | EC50 (Mu-type opioid receptor) [nM] | Selectivity [1] | EC50 [2] [nM] | Selectivity [3]
1 | Cc1cc(O)cc(C)c1[C@H](C)[C@H](N)C(=O)N[C@H]1C(=O)NCC(=O)N[C@@H](Cc2ccccc2)C(=O)N[C@@H](C(=O)O)C(C)(C)SSC1(C)C | 293 | 3.4 | 168 | 1.74
2 | Cc1cc(O)cc(C)c1[C@H](C)[C@H](N)C(=O)N[C@H](C)C(=O)N[C@@H](Cc1ccccc1)C(=O)N[C@@H](CC(=O)O)C(=O)N[C@H](C(=O)N[C@H](C(=O)NCC(N)=O)C(C)C)C(C)C | 3840 | 5740 | 0.66 | 5820
